Source: ChEMBL document CHEMBL1157144, “Novel 16-membered macrolides modified at C-12 and C-13 positions of midecamycin A1 and miokamycin. Part 1: Synthesis and evaluation of 12,13-carbamate and 12-arylalkylamino-13-hydroxy analogues” (2008)
Converted amounts (≈) assume the structure as drawn.

Columns and labels:
Format in all cases: functional
[1] = tested on: Haemophilus influenzae; assay: Antibacterial activity against standard Haemophilus influenzae after 20 hrs by agar dilution method
Procedure, shortened: (§1)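 MIC by agar dilution. Strains grown on blood agar plates for seed culture. About 5 µl of a suspension of roughly 10^6 CFU/ml spotted onto Sensitivity disk agar with 5% horse blood. Plates incubated at 37 °C for 20 h, then MIC read.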

[2] = tested on: Streptococcus pneumoniae; assay: Antibacterial activity against mefE efflux-resistant Streptococcus pneumoniae after 20 hrs by agar dilution method
Procedure, shortened: (§2)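 Agar dilution MIC. Streptococcal strains were pre-cultured on blood agar plates. A 5 µl portion of a cell suspension of about 10^6 CFU/ml was inoculated onto Sensitivity disk agar supplemented with 5% horse blood. Plates were incubated at 37 °C for 20 h, then MIC was read.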

[3] = tested on: Streptococcus pneumoniae; assay: Antibacterial activity against ermB-constitutive resistant Streptococcus pneumoniae after 20 hrs by agar dilution method; procedure, shortened: as §2
[4] = tested on: Streptococcus pneumoniae; assay: Antibacterial activity against ermB-inducible resistant Streptococcus pneumoniae after 20 hrs by agar dilution method; procedure, shortened: as §2
[5] = tested on: Staphylococcus aureus; assay: Antibacterial activity against ermC-inducible resistant Staphylococcus aureus after 20 hrs by agar dilution method
Procedure, shortened: (§3)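 Agar dilution MIC. The inoculum came from a seed culture in Sensitivity test broth. A 5 µl portion of a cell suspension of about 10^6 CFU/ml was inoculated onto Sensitivity disk agar supplemented with 5% horse blood. Plates were incubated at 37 °C for 20 h, then MIC was read.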

[6] = tested on: Staphylococcus aureus; assay: Antibacterial activity against ermB-inducible resistant Staphylococcus aureus after 20 hrs by agar dilution method; procedure, shortened: as §3
[7] = tested on: Haemophilus influenzae; assay: Antibacterial activity against susceptible Haemophilus influenzae after 20 hrs by agar dilution method; procedure, shortened: as §1
[8] = tested on: Staphylococcus aureus; assay: Antibacterial activity against standard Staphylococcus aureus after 20 hrs by agar dilution method; procedure, shortened: as §3
[9] = tested on: Streptococcus pyogenes; assay: Antibacterial activity against ermB-constitutive resistant Streptococcus pyogenes after 20 hrs by agar dilution method; procedure, shortened: as §2
[10] = tested on: Staphylococcus aureus; assay: Antibacterial activity against ermA-constitutive resistant Staphylococcus aureus after 20 hrs by agar dilution method; procedure, shortened: as §3
[11] = tested on: Staphylococcus aureus; assay: Antibacterial activity against susceptible Staphylococcus aureus after 20 hrs by agar dilution method; procedure, shortened: as §3
[12] = tested on: Streptococcus pyogenes; assay: Antibacterial activity against mefE efflux-resistant Streptococcus pyogenes after 20 hrs by agar dilution method; procedure, shortened: as §2
[13] = tested on: Moraxella catarrhalis; assay: Antibacterial activity against standard Moraxella catarrhalis after 20 hrs by agar dilution method; procedure, shortened: as §1
[14] = tested on: Streptococcus pneumoniae; assay: Antibacterial activity against susceptible Streptococcus pneumoniae after 20 hrs by agar dilution method; procedure, shortened: as §1
[15] = tested on: Streptococcus pyogenes; assay: Antibacterial activity against standard Streptococcus pyogenes after 20 hrs by agar dilution method; procedure, shortened: as §1

SMILES	MIC [1] [µg/mL]	MIC [2] [µg/mL]	MIC [3] [µg/mL]	MIC [4] [µg/mL]	MIC [5] [µg/mL]	MIC [6] [µg/mL]	MIC [7] [µg/mL]	MIC [8] [µg/mL]	MIC [9] [µg/mL]	MIC [10] [µg/mL]	MIC [11] [µg/mL]	MIC [12] [µg/mL]	MIC [13] [µg/mL]	MIC [14] [µg/mL]	MIC [15] [µg/mL]
CCC(=O)O[C@@H]1CC(=O)O[C@H](C)C[C@H](O)[C@H](N(C)CCCc2ccccc2)/C=C/[C@H](OC(C)=O)[C@H](C)C[C@H](CC=O)[C@H](O[C@@H]2O[C@H](C)[C@@H](O[C@H]3C[C@@](C)(OC(C)=O)[C@@H](OC(=O)CC)[C@H](C)O3)[C@H](N(C)C)[C@H]2O)[C@H]1OC	3.13 (≈ 2.94 µM)	0.1 (≈ 0.094 µM)	> 100	1.56 (≈ 1.47 µM)	0.39 (≈ 0.367 µM)	0.2 (≈ 0.188 µM)	25 (≈ 23.5 µM)	0.39 (≈ 0.367 µM)	50 (≈ 47 µM)	> 100	0.39 (≈ 0.367 µM)	0.1 (≈ 0.094 µM)	0.39 (≈ 0.367 µM)	0.05 (≈ 0.047 µM)	0.05 (≈ 0.047 µM)
CCC(=O)O[C@@H]1CC(=O)O[C@H](C)C[C@H](O)[C@H](N(C)CCCc2cccc3ccccc23)/C=C/[C@H](OC(C)=O)[C@H](C)C[C@H](CC=O)[C@H](O[C@@H]2O[C@H](C)[C@@H](O[C@H]3C[C@@](C)(O)[C@@H](OC(=O)CC)[C@H](C)O3)[C@H](N(C)C)[C@H]2O)[C@H]1OC	6.25 (≈ 5.83 µM)	0.1 (≈ 0.0933 µM)	50 (≈ 46.7 µM)	6.25 (≈ 5.83 µM)	0.78 (≈ 0.728 µM)	3.13 (≈ 2.92 µM)	25 (≈ 23.3 µM)	0.39 (≈ 0.364 µM)	50 (≈ 46.7 µM)	> 100	0.39 (≈ 0.364 µM)	0.2 (≈ 0.187 µM)	0.78 (≈ 0.728 µM)	0.1 (≈ 0.0933 µM)	0.1 (≈ 0.0933 µM)
CCC(=O)O[C@@H]1CC(=O)O[C@H](C)C[C@H](O)[C@H](N(C)CCCc2cnc3ccccc3c2)/C=C/[C@H](OC(C)=O)[C@H](C)C[C@H](CC=O)[C@H](O[C@@H]2O[C@H](C)[C@@H](O[C@H]3C[C@@](C)(O)[C@@H](OC(=O)CC)[C@H](C)O3)[C@H](N(C)C)[C@H]2O)[C@H]1OC	3.13 (≈ 2.92 µM)	0.1 (≈ 0.0933 µM)	> 100	12.5 (≈ 11.7 µM)	0.39 (≈ 0.364 µM)	0.2 (≈ 0.187 µM)	25 (≈ 23.3 µM)	0.39 (≈ 0.364 µM)	> 100	> 100	0.39 (≈ 0.364 µM)	0.2 (≈ 0.187 µM)	0.78 (≈ 0.727 µM)	0.05 (≈ 0.0466 µM)	0.1 (≈ 0.0933 µM)
CCC(=O)O[C@@H]1CC(=O)O[C@H](C)C[C@H](O)[C@H](N(C)CCCCCCCc2ccccc2)/C=C/[C@H](OC(C)=O)[C@H](C)C[C@H](CC=O)[C@H](O[C@@H]2O[C@H](C)[C@@H](O[C@H]3C[C@@](C)(O)[C@@H](OC(=O)CC)[C@H](C)O3)[C@H](N(C)C)[C@H]2O)[C@H]1OC	12.5 (≈ 11.6 µM)	0.39 (≈ 0.362 µM)	25 (≈ 23.2 µM)	12.5 (≈ 11.6 µM)	1.56 (≈ 1.45 µM)	0.78 (≈ 0.724 µM)	25 (≈ 23.2 µM)	1.56 (≈ 1.45 µM)	25 (≈ 23.2 µM)	100 (≈ 92.8 µM)	0.78 (≈ 0.724 µM)	0.78 (≈ 0.724 µM)	3.13 (≈ 2.91 µM)	0.39 (≈ 0.362 µM)	0.39 (≈ 0.362 µM)
CCC(=O)O[C@@H]1CC(=O)O[C@H](C)C[C@H](O)[C@H](N(C)Cc2ccccc2)/C=C/[C@H](OC(C)=O)[C@H](C)C[C@H](CC=O)[C@H](O[C@@H]2O[C@H](C)[C@@H](O[C@H]3C[C@@](C)(O)[C@@H](OC(=O)CC)[C@H](C)O3)[C@H](N(C)C)[C@H]2O)[C@H]1OC	3.13 (≈ 3.15 µM)	0.1 (≈ 0.101 µM)	> 100	100 (≈ 101 µM)	0.39 (≈ 0.393 µM)	0.2 (≈ 0.201 µM)	25 (≈ 25.2 µM)	0.39 (≈ 0.393 µM)	> 100	> 100	0.39 (≈ 0.393 µM)	0.39 (≈ 0.393 µM)	0.39 (≈ 0.393 µM)	0.1 (≈ 0.101 µM)	0.1 (≈ 0.101 µM)
CCC(=O)O[C@@H]1CC(=O)O[C@H](C)C[C@H](O)[C@H](N(C)C)/C=C/[C@H](OC(C)=O)[C@H](C)C[C@H](CC=O)[C@H](O[C@@H]2O[C@H](C)[C@@H](O[C@H]3C[C@@](C)(O)[C@@H](OC(=O)CC)[C@H](C)O3)[C@H](N(C)C)[C@H]2O)[C@H]1OC	1.56 (≈ 1.7 µM)	0.2 (≈ 0.218 µM)	> 100	> 100	0.78 (≈ 0.851 µM)	1.56 (≈ 1.7 µM)	25 (≈ 27.3 µM)	0.78 (≈ 0.851 µM)	> 100	> 100	0.78 (≈ 0.851 µM)	0.39 (≈ 0.425 µM)	1.56 (≈ 1.7 µM)	0.2 (≈ 0.218 µM)	0.2 (≈ 0.218 µM)
CCC(=O)O[C@@H]1CC(=O)O[C@H](C)C[C@H](O)[C@H](N(C)CCCCCCc2ccccc2)/C=C/[C@H](OC(C)=O)[C@H](C)C[C@H](CC=O)[C@H](O[C@@H]2O[C@H](C)[C@@H](O[C@H]3C[C@@](C)(O)[C@@H](OC(=O)CC)[C@H](C)O3)[C@H](N(C)C)[C@H]2O)[C@H]1OC	6.25 (≈ 5.88 µM)	0.2 (≈ 0.188 µM)	50 (≈ 47 µM)	6.25 (≈ 5.88 µM)	0.39 (≈ 0.367 µM)	0.2 (≈ 0.188 µM)	25 (≈ 23.5 µM)	0.39 (≈ 0.367 µM)	25 (≈ 23.5 µM)	100 (≈ 94 µM)	0.39 (≈ 0.367 µM)	0.2 (≈ 0.188 µM)	0.78 (≈ 0.734 µM)	0.1 (≈ 0.094 µM)	0.2 (≈ 0.188 µM)
CCC(=O)O[C@@H]1CC(=O)O[C@H](C)C[C@H](O)[C@H](N(C)CCCc2ccnc3ccccc23)/C=C/[C@H](OC(C)=O)[C@H](C)C[C@H](CC=O)[C@H](O[C@@H]2O[C@H](C)[C@@H](O[C@H]3C[C@@](C)(O)[C@@H](OC(=O)CC)[C@H](C)O3)[C@H](N(C)C)[C@H]2O)[C@H]1OC	1.56 (≈ 1.45 µM)	0.025 (≈ 0.0233 µM)	50 (≈ 46.6 µM)	0.78 (≈ 0.727 µM)	0.2 (≈ 0.187 µM)	0.1 (≈ 0.0933 µM)	12.5 (≈ 11.7 µM)	0.1 (≈ 0.0933 µM)	> 100	> 100	0.1 (≈ 0.0933 µM)	0.1 (≈ 0.0933 µM)	0.39 (≈ 0.364 µM)	0.013 (≈ 0.0121 µM)	0.05 (≈ 0.0466 µM)
CCC(=O)O[C@@H]1CC(=O)O[C@H](C)C[C@H](O)[C@H](N(C)CCCc2ccnc3ccccc23)/C=C/[C@H](OC(C)=O)[C@H](C)C[C@H](CC=O)[C@H](O[C@@H]2O[C@H](C)[C@@H](O)[C@H](N(C)C)[C@H]2O)[C@H]1OC	0.39 (≈ 0.447 µM)	0.1 (≈ 0.115 µM)	> 50	12.5 (≈ 14.3 µM)	0.39 (≈ 0.447 µM)	0.39 (≈ 0.447 µM)	1.56 (≈ 1.79 µM)	0.2 (≈ 0.229 µM)	> 50	> 50	0.39 (≈ 0.447 µM)	1.56 (≈ 1.79 µM)	0.05 (≈ 0.0573 µM)	0.025 (≈ 0.0287 µM)	0.1 (≈ 0.115 µM)
CCC(=O)O[C@@H]1CC(=O)O[C@H](C)C[C@H](O)[C@H](N(C)CCCn2cnc(-c3cccnc3)c2)/C=C/[C@H](OC(C)=O)[C@H](C)C[C@H](CC=O)[C@H](O[C@@H]2O[C@H](C)[C@@H](O[C@H]3C[C@@](C)(O)[C@@H](OC(=O)CC)[C@H](C)O3)[C@H](N(C)C)[C@H]2O)[C@H]1OC	1.56 (≈ 1.43 µM)	0.1 (≈ 0.0919 µM)	> 100	100 (≈ 91.9 µM)	0.39 (≈ 0.358 µM)	0.39 (≈ 0.358 µM)	25 (≈ 23 µM)	0.39 (≈ 0.358 µM)	> 100	> 100	0.2 (≈ 0.184 µM)	0.2 (≈ 0.184 µM)	1.56 (≈ 1.43 µM)	0.06 (≈ 0.0551 µM)	0.1 (≈ 0.0919 µM)
